For series [1], the target named is T1, Neuropeptide FF receptor 2 (Homo sapiens, UniProt Q9Y5X5). Put plainly: Agonist activity at human NPFF2 receptor expressed in cells assessed as beta-galactosidase levels at […] after 5 days. The format is functional, cell-based.
Series [2] addresses T1, Neuropeptide FF receptor 2. Put plainly: Agonist activity at human NPFF2 receptor expressed in cells assessed as beta-galactosidase levels after 5 days. Format: functional, cell-based. The essentials: (§1)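 Functional R-SAT assay at human NPFF1 and NPFF2 receptors in agonist mode. Dose-response curves were built from seven concentrations, each tested in triplicate. Values are mean ± SEM of at least three independent experiments.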

In series [3] the target is T2, Neuropeptide FF receptor 1 (Homo sapiens, UniProt Q9GZQ6). Put plainly: Agonist activity at human NPFF1 receptor expressed in cells assessed as beta-galactosidase levels at […] after 5 days. Format: functional, cell-based.
T2 sequence (Q9GZQ6 whole entry): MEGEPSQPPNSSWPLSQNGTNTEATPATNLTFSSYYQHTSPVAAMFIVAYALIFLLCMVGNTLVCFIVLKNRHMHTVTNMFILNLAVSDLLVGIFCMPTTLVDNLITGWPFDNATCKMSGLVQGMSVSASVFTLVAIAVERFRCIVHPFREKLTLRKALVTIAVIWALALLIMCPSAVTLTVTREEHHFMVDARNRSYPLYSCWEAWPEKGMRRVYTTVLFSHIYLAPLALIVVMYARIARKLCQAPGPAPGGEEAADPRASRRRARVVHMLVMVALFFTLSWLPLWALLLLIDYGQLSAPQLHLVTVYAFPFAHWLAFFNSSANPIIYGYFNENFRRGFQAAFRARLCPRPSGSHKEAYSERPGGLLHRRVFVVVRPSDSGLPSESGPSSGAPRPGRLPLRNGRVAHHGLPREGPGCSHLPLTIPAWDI
In series [4] the target is T2, Neuropeptide FF receptor 1. As to the kind of experiment: Agonist activity at human NPFF1 receptor expressed in cells assessed as beta-galactosidase levels after 5 days. The format is functional, cell-based. The essentials: as §1
The nature of series [5]: Half life in Sprague-Dawley rat. The format is ADME, organism-based. Conditions: in vivo.
Series [6] is described as follows: Dissociation constant, pKa of the compound. Format: physicochemical.
The nature of series [7]: Lipophilicity, log P of the compound. As to conditions: octanol/water. Format: physicochemical.
Series [8] can be described thus: Clearance in rat liver microsomes. Format: ADME, Microsome. The essentials:
(§2)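 Stability was measured in human and in rat liver microsomes. Clearance is reported in μL/(min·mg) and related to liver blood flow.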

A short description of series [9]: Distribution coefficient, log D of the compound. Format: physicochemical. Conditions: octanol/water.
Series [10] can be described thus: Clearance in human liver microsomes. The format is ADME, Microsome. The gist of the method:
as §2
For orientation: Microsomes from liver hold many membrane-bound enzymes, among them those of drug oxidation.

Series [11] is described as follows: Oral bioavailability in Sprague-Dawley rat. The format is ADME, organism-based. As to conditions: in vivo.
Series [12] is described as follows: Activity at alpha-adrenergic receptor.
Series [13] deals with T2, Neuropeptide FF receptor 1. As to the kind of experiment: Antagonist activity at human NPFF1 receptor expressed in HEK293T cells assessed as inhibition of PGE2-induced cAMP release. The format is functional, cell-based. Conditions: HEK-293T.
Series [14] relates to Rattus norvegicus. Put plainly: Antiallodynic activity in Sprague-Dawley rat Kim-Chung model of neuropathic pain assessed mechanical-stimuli induced paw withdrawal threshold at 10 mg/kg. Format: functional, organism-based. On the set-up: dose 10 mg/kg. The essentials:
(§3)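 Rats underwent spinal nerve ligation (SNL), with sham-operated rats also used. Tactile allodynia was defined as a significant reduction in paw withdrawal threshold to mechanical stimuli.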

Series [15] has as its system Rattus norvegicus. As to the kind of experiment: Antiinflammatory activity in ip dosed Sprague-Dawley rat assessed as inhibition of carrageenan-induced paw edema. Format: functional, organism-based. On the technique in general: The carrageenan paw model is a standard test of acute inflammation.
Series [16] has as its system Rattus norvegicus. Put plainly: Antiinflammatory activity in ip dosed Sprague-Dawley rat assessed as inhibition of carrageenan-induced thermal hypersensitivity by hotplate test. Format: functional, organism-based. The essentials:
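Acute inflammatory pain was produced in rats by carrageenan. Thermal hypersensitivity was measured by hot plate test on a metal plate held at 52 °C.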

Series [17] deals with Rattus norvegicus. As to the kind of experiment: Antiallodynic activity in Sprague-Dawley rat Kim-Chung model of neuropathic pain assessed mechanical-stimuli induced paw withdrawal threshold at 30 mg/kg. The format is functional, organism-based. On the set-up: dose 30 mg/kg. The essentials: as §3
Series [18] addresses T2, Neuropeptide FF receptor 1. As to the kind of experiment: Agonist activity at human NPFF1 receptor expressed in HEK293T cells assessed as inhibition of PGE2-induced cAMP release. On the set-up: Activity: scale not given: the % may be the effect or the level left. As to conditions: HEK-293T.
Series [19] concerns the target T1, Neuropeptide FF receptor 2. Put plainly: Agonist activity at human NPFF2 receptor expressed in HEK293T cells assessed as inhibition of PGE2-induced cAMP release. Conditions: HEK-293T.
The species named for series [20] is Rattus norvegicus. As to the kind of experiment: Antiallodynic activity in Sprague-Dawley rat Kim-Chung model of neuropathic pain assessed mechanical-stimuli induced paw withdrawal threshold in presence of […]-antagonist dansyl-PQR-amide. Format: functional, organism-based. The gist of the method: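 Rats with spinal nerve ligation, plus sham-operated rats. Tactile allodynia was scored as a significant reduction in paw withdrawal threshold. The selective NPFF1 antagonist dansylPQRamide was given at 30 mg/kg ip alongside the test agonist, with systemic dosing.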

For series [21], the species on record is Rattus norvegicus. Put plainly: Antiallodynic activity in Sprague-Dawley rat Kim-Chung model of neuropathic pain assessed mechanical-stimuli induced paw withdrawal threshold. The format is functional, organism-based. The gist of the method:
as §3

Active and inactive are the calls of the source.

This note sets out measurements from ChEMBL document CHEMBL1154595, “Discovery of selective nonpeptidergic neuropeptide FF2 receptor agonists” (J Med Chem, 2009).

T1 sequence (Q9Y5X5 whole entry): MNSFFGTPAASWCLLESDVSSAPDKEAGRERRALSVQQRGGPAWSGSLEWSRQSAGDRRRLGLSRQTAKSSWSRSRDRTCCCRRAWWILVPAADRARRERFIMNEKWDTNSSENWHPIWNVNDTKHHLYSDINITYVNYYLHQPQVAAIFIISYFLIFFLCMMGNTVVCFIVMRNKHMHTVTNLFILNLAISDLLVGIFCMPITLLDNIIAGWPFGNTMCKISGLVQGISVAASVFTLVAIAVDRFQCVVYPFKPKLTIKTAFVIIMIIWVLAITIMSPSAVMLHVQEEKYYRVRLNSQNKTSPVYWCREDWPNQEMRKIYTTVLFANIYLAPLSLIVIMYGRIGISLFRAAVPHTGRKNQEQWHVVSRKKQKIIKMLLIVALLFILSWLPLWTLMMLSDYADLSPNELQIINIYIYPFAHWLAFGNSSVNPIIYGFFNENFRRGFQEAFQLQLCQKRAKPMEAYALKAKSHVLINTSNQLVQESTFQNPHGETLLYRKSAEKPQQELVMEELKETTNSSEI

What is called EC50 is the concentration that produces a half-maximal response. Regarding `N=C(N)N/N=C(\c1ccccc1)c1ccc(Cl)c(Cl)c1`, the results for the Efficacy in [1] and in [3] were 63% and 46%, respectively. For the same compound, the EC50 in series [2] and in series [4] was 0.794 µM throughout.

For `Cn1c(/C=N/NC(=N)N)ccc1-c1ccccc1C(F)(F)F`, the Efficacy in series [1] turned out to be 72%; in series [3], 36%. In addition, the EC50 in series [2] is 0.126 µM; in [4], 0.316 µM.

On to `CC(C)c1ccccc1-c1ccc(/C=N/NC(=N)N)o1`, for which the values for the Efficacy in series [1] and in series [3] were 70% and 62%, respectively. The EC50 was 0.2 µM in series [2] and 0.158 µM in series [4].

Usually half-life stands for the time in which the quantity being followed falls by half. As a reminder, the pKa is the negative logarithm of the acid dissociation constant. One may read the logP as a log measure of how a compound divides between an organic and an aqueous phase. The microsomal CLint is the rate of metabolic loss divided by the concentration. What is called logD is lipophilicity at a set pH, counting ionised and neutral species. In general, bioavailability refers to the share of a dose that reaches the circulation, judged against a reference dose that is usually intravenous. On to `NC(N)=N/N=C/c1ccc(Cl)c(Cl)c1`, for which, in [5], the half-life was 2.5 h. For the same compound, in series [6], the pKa was 8.4. Moreover, in [7], the logP stood at 2.8. The EC50 in series [2] is 1 µM. Moreover, the microsomal CLint in [8] was 18 µL/min/mg; in series [10] it was 26 µL/min/mg. This compound also registered a pH-dependent lipophilicity (logD) in [9] of 1.8. This compound had a bioavailability in series [11] of 43%.

For the compound `N=C(N)N/N=C/c1ccc(Cl)c(Cl)c1`, the Efficacy is 68% in series [1] and 18% in [3]. Further, the result (in series [12]; in [13]; in the series on Rattus norvegicus [15]) was inactive. For the same compound, the result with Rattus norvegicus [14] was Active. The Activity result in the series with Rattus norvegicus [16] was “Dose-dependent effect”.

Consider `C/C(=N\N=C(N)N)c1ccc(Cl)c(Cl)c1`, for which the Efficacy in series [1] was determined as 64%. Besides, in series [2], the EC50 is 0.501 µM. The Efficacy entry in series [3] was “inactive”.

As for `N=C(N)N/N=C/c1ccc(Br)c(Br)c1`, the Efficacy in series [1] came to 90%. For the same compound, in series [3], the Efficacy entry was “inactive”.

Consider `CCCCCNC(=N)N/N=C/c1c[nH]c2ccc(OC)cc12`, for which the result in series [1] and in series [3] was inactive.

As to `N=C(N)N/N=C/c1ccc(Cl)c(C(F)(F)F)c1`, the Efficacy was 114% in [1], 89% in series [19] and 46% in [3]. Moreover, in the series with Rattus norvegicus [17], the outcome was Active. The results for the Activity (in [18]; with Rattus norvegicus [16]) were 42% and “Dose-dependent effect”, respectively. In addition, the EC50 in [4] is more than 3.16 µM. For the same compound, the outcome in the series with Rattus norvegicus [15] was inactive.

In the case of `CN(C)c1cccc2c(S(=O)(=O)N3CCC[C@H]3C(=O)N[C@@H](CCC(N)=O)C(=O)N[C@@H](CCCNC(=N)N)C(N)=O)cccc12`, the outcome in the series filed under Rattus norvegicus [20] was Active.

Regarding `N=C(N)N/N=C/c1c(Cl)cccc1Cl`, the result in series [1] and in series [3] was inactive.

On to `Cc1ccccc1-c1ccc(/C=N/NC(=N)N)o1`, for which the Efficacy in series [1] amounted to 90%; in series [3] it was 55%. Further, the EC50 was 0.1 µM in series [2] and 0.0794 µM in series [4].

Take `C/C(=N\NC(=N)N)c1ccc(Cl)c(C(F)(F)F)c1`: the Efficacy in series [1] was found to be 66%. For the same compound, in [2], the EC50 was 0.398 µM. In series [3], the Efficacy entry was “inactive”.

For `N=C(N)N/N=C/c1ccc(-c2ccccc2C(F)(F)F)s1`, the Efficacy in series [1] stood at 55%; in series [3], 44%. For the same compound, the EC50 was 0.158 µM in series [2] and 0.126 µM in series [4].

As to `N=C(N)N/N=C/c1ccc(-c2ccccc2C(F)(F)F)o1`, the Efficacy came to 73% in series [1], 93% in series [18], 114% in series [19] and 55% in series [3]. For the same compound, in the series listed under Rattus norvegicus [21], the result was inactive. Further, the EC50 in [2] is 0.1 µM; in series [4] it was 0.0398 µM.
